Experimental data from ChEMBL document CHEMBL1152982, “Synthetic analogue of rocaglaol displays a potent and selective cytotoxicity in cancer cells: involvement of apoptosis inducing factor and caspase-12” (J Med Chem, 2009).
pIC50: −log10 of the molar value. Active and inactive are the calls of the source. No cut-off for these calls is given here.

Key:
Mus musculus [1] = assay: Toxicity in B6 mouse assessed as diarrhea at 0.1 mg/kg, ip twice a day for 4 consecutive days measured on day 13; type: organism-based; parameters: dose 0.1 mg/kg, route intraperitoneal; settings: in vivo
In short: (§1)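 Male B6 mice dosed i.p. at 0.1 mg/kg twice daily for four consecutive days; body weight recorded daily over 13 days and signs of acute toxicity such as diarrhea noted.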

H9c2 [2] = assay: Cytotoxicity against rat H9c2 cells at 20 nM after 48 hrs by FACS analysis; type: cell-based; settings: h9c2, 48 h, 0.02 µM
In short: (§2)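 Rat H9c2 cardiomyoblasts treated 24 h (0.5-50 nM) or 24, 48 and 72 h (20 nM) versus vehicle; annexin V plus propidium iodide labeling and FACS for apoptosis; viability in parallel by MTS; doxorubicin 1 μM as positive control.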

KB = assay: Cytotoxicity against human KB cells after 72 hrs by MTS assay; type: functional, cell-based
In short: (§3)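 Human cancer lines treated for 72 h and proliferation/viability read by MTS assay; dose-response curves in duplicate with IC50 taken from the curves; MCF7R is the P-gp (MDR1)-expressing resistant line.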

MCF7 [3] = assay: Cytotoxicity against human MCF7 cells after 72 hrs by MTS assay; type: functional, cell-based; settings: Homo sapiens, MCF7, 72 h; read-out: IC50; in short: as §3
MCF7 [4] = assay: Cytotoxicity against human MCF7 cells expressing P-glycoprotein after 72 hrs by MTS assay; type: functional, cell-based; settings: Homo sapiens, MCF7, 72 h; read-out: IC50; in short: as §3
HCT-116 = assay: Cytotoxicity against human HCT116 cells after 72 hrs by MTS assay; type: functional, cell-based; settings: HCT-116, 72 h; in short: as §3
HCT-15 = assay: Cytotoxicity against human HCT15 cells after 72 hrs by MTS assay; type: functional, cell-based; settings: Homo sapiens, HCT-15, 72 h; read-out: IC50; in short: as §3
HL-60 [5] = assay: Cytotoxicity against human HL60 cells after 72 hrs by MTS assay; type: functional, cell-based; settings: HL-60, 72 h
In short: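 HL60 cells exposed to compound for 72 h; proliferation/viability read by MTS assay. IC50 taken from dose-response curves run in duplicate.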

[6] = molecular target: ATP-dependent translocase ABCB1 (Homo sapiens, UniProt P08183); assay: Inhibition of P-glycoprotein expressing human MCF7 cells assessed as change in rhodamine 123 efflux at 0.1 to 1 uM; type: cell-based
Chain of ATP-dependent translocase ABCB1 (P08183 whole entry): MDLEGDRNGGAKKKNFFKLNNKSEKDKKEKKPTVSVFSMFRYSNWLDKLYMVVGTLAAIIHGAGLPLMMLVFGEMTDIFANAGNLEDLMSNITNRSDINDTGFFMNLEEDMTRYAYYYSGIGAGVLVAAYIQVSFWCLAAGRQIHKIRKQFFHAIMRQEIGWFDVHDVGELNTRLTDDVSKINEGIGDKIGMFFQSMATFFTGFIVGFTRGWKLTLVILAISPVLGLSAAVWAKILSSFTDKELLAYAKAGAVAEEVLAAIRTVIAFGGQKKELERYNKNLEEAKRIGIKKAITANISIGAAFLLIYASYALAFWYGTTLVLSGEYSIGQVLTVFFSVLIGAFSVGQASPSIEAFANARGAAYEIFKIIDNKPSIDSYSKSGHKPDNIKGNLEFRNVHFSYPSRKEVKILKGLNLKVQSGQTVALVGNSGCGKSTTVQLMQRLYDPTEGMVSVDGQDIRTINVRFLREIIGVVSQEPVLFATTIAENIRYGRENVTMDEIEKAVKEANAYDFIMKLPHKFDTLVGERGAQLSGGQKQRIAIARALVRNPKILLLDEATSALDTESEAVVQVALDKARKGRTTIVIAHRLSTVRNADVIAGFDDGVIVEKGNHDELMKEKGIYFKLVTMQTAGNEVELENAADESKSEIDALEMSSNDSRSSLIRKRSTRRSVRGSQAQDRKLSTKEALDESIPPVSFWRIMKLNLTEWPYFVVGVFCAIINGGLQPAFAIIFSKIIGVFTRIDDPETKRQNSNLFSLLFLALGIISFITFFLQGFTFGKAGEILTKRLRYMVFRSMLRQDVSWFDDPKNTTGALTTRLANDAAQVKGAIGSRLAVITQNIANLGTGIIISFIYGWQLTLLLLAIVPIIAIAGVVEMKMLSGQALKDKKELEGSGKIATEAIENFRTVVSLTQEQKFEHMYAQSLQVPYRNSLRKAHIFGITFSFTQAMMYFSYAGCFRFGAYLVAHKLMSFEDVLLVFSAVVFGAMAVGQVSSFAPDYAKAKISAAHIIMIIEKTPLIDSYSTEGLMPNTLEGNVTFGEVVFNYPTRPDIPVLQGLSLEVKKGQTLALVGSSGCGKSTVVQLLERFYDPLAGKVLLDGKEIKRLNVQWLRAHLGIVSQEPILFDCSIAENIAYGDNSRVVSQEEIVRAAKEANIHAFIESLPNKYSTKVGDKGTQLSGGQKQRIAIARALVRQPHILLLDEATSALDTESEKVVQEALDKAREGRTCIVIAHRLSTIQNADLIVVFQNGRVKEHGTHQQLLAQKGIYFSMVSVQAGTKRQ

HepG2 [7] = assay: Enhancement of doxorubicin-induced cytotoxicity against human HepG2 cells after 72 hrs by MTS assay; type: functional, cell-based
In short: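 HepG2 cells given the test agent alone or together with 150 nM doxorubicin for 72 h; proliferation by MTS assay; duplicate experiments, n = 3.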

H9c2 [8] = assay: Induction of apoptosis in rat H9c2 cells at 0.5 to 50 nM after 24 hrs by FACS analysis; type: cell-based; settings: h9c2, 24 h, 0.05 µM; in short: as §2
H9c2 [9] = assay: Induction of apoptosis in rat H9c2 cells at 20 nM after 48 hrs by FACS analysis; type: cell-based; settings: h9c2, 48 h, 0.02 µM; in short: as §2
H9c2 [10] = assay: Induction of apoptosis in rat H9c2 cells at 20 nM after 72 hrs by FACS analysis; type: cell-based; settings: h9c2, 72 h, 0.02 µM; in short: as §2
HepG2 [11] = assay: Cytotoxicity against human HepG2 cells after 72 hrs by MTS assay; type: functional, cell-based; settings: Homo sapiens, HepG2, 72 h; read-out: IC50; in short: as §3
Mus musculus [12] = assay: Toxicity in B6 mouse assessed as body weight loss at 0.1 mg/kg, ip twice a day for 4 consecutive days measured on day 13; type: organism-based; parameters: dose 0.1 mg/kg, route intraperitoneal; settings: in vivo; in short: as §1
HL-60 [13] = assay: Cell cycle arrest in human HL60 cells assessed as increase in G0/G1 peak at 200 nM after 48 hrs by FACS analysis; type: functional, cell-based
In short: (§4)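 HL60 cells treated for 48 h; vehicle control 1% DMSO, doxorubicin as positive control. Propidium iodide staining, DNA content by flow cytometry giving cell-cycle distribution (G2/M, G0-G1 peaks); n = 4, each sample in duplicate.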

HL-60 [14] = assay: Cell cycle arrest in human HL60 cells assessed as increase in G0/G1 peak at 20 nM after 48 hrs by FACS analysis; type: functional, cell-based; in short: as §4
HL-60 [15] = assay: Induction of apoptosis in human HL60 cells assessed as cell killing at 20 nM after 72 hrs by annexin V flow cytometry; type: functional, cell-based
In short: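 HL60 cells treated with 20 nM for 72 h; apoptosis quantified by annexin V staining and flow cytometry.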

HL-60 [16] = assay: Induction of apoptosis in human HL60 cells assessed as caspase 3/7-mediated DEVD-AMC substrate cleavage at 1 to 1000 nM after 48 hrs by spectroscopy; type: functional, cell-based
In short: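 HL60 cells treated 48 h, doxorubicin as positive control; whole-cell extracts incubated with DEVD-AMC, fluorescence release followed over time; rate from slope of linear phase, expressed as fold-activation over DMSO-treated control.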

HL-60 [17] = assay: Induction of apoptosis in human HL60 cells assessed as caspase 3/7-mediated DEVD-AMC substrate cleavage at 24 to 72 hrs by spectroscopy; type: functional, cell-based
HL-60 [18] = assay: Induction of apoptosis in human HL60 cells assessed as […] mediated LEHD-AMC substrate cleavage at 1 to 1000 nM after 48 hrs by spectroscopy; type: functional, cell-based
HL-60 [19] = assay: Induction of apoptosis in human HL60 cells assessed as caspase 9-mediated […]-AMC substrate cleavage at 1 to 1000 nM after 48 hrs by spectroscopy; type: functional, cell-based
HL-60 [20] = assay: Antiproliferative activity against human HL60 cells at 50 nM in presence of caspase inhibitor Z-VAD-FMK; type: functional, cell-based
In short: (§5)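 HL60 cells exposed for 72 h, with or without co-treatment with Z-VAD-FMK (50 μM), necrostatin-1 (50 μM) or 3-methyladenine (2 mM). Antiproliferative effect was compared against vehicle.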

HL-60 [21] = assay: Antiproliferative activity against human HL60 cells at 50 nM in presence of […] inhibitor necrostatin 1; type: functional, cell-based; in short: as §5
HL-60 [22] = assay: Antiproliferative activity against human HL60 cells at 50 nM in presence of […] inhibitor 3-methyladenine; type: functional, cell-based; in short: as §5
HL-60 [23] = assay: Inhibition of proteasome activity in human HL60 cells at 2 to 20 nM
In short: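 Lysates of HL60 cells incubated with compound; in vitro chymotrypsin-like and trypsin-like proteasome activities measured with fluorogenic AMC substrates (LLVY-AMC, RLR-AMC).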

Oryctolagus cuniculus = organism: Oryctolagus cuniculus; assay: Inhibition of capped and polyadenylated luciferase mRNA […] in rabbit reticulocyte lysate at 10000 nM after 1 hr; type: functional
In short: (§6)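 Cell-free translation of capped, polyadenylated luciferase mRNA in rabbit reticulocyte lysate, luciferase output as read-out; incubation 1 h; IC50 derived.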

HeLa [24] = assay: Induction of eIF-2alpha phosphorylation in human HeLa cells at 100 uM by Western blotting; type: functional, cell-based
In short: (§7)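 HeLa cells treated 1 h with DMSO, sodium arsenite (500 μM, positive control) or compound (100 or 500 μM); 10 μg total protein by SDS-PAGE/Western blot with anti-eIF2α and anti-phospho-eIF2α, ECL detection.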

HeLa [25] = assay: Induction of eIF-2alpha phosphorylation in human HeLa cells at 500 uM by Western blotting; type: functional, cell-based; in short: as §7
HeLa [26] = assay: Induction of stress granules in human HeLa cells assessed as MLN51 and FMRP marker protein at >10 uM; type: functional, cell-based
In short: (§8)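 HeLa on coverslips in DMEM/5% FCS, cultured 24 h, then exposed to 50 nM-500 μM for 30 min to 8 h; immunofluorescence for stress-granule markers MLN51 (rabbit) and FMRP (mouse); cycloheximide 10 μg/mL and puromycin 100 μg/mL (1 h) as positive controls.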

HeLa [27] = assay: Induction of stress granules in human HeLa cells assessed as MLN51 and FMRP marker protein at 100 uM after 2 hrs; type: functional, cell-based; in short: as §8
HeLa [28] = assay: Induction of stress granules in human HeLa cells assessed as MLN51 and FMRP marker protein at 500 nM after 8 hrs; type: functional, cell-based; in short: as §8
HeLa [29] = assay: Induction of stress granules in human HeLa cells assessed as MLN51 and FMRP marker protein at 100 uM after 8 hrs; type: functional, cell-based; in short: as §8
HeLa [30] = assay: Effect on apoptosis inducing factor localization into nucleus in human HeLa cells at 20 nM after 72 hrs; type: functional, cell-based
HeLa [31] = assay: Induction of apoptosis inducing factor translocation from […] to nucleus in human HeLa cells at 50 uM after 72 hrs by DAPI staining; type: functional, cell-based
In short: (§9)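 HeLa cells treated 72 h with compound or vehicle; immunocytochemistry co-labeling with anti-AIF and anti-caspase-12 antibodies, nuclei stained with DAPI to assess nuclear localization.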

HeLa [32] = assay: Induction of caspase 12 translocation from endoplasmic reticulum to nucleus in human HeLa cells at 50 uM after 72 hrs by DAPI staining; type: functional, cell-based; in short: as §9
HL-60 [33] = assay: Cytotoxicity against human HL60 cells at 20 uM after 72 hrs in presence of caspase 12 inhibitor ATAD; type: functional, cell-based
In short: (§10)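 HL60 cells treated 72 h with or without caspase-12 inhibitor ATAD (10 μM) or m-calpain inhibitor N-acetyl-Leu-Leu-methioninal (20 μM); cytotoxicity compared with vehicle.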

HL-60 [34] = assay: Cytotoxicity against human HL60 cells at 20 uM after 72 hrs in presence of m-calpain inhibitor N-acetyl-Leu-Leu-methioninal; type: functional, cell-based; in short: as §10
[35] = Inhibition of capped and polyadenylated luciferase mRNA in rabbit reticulocyte lysate; type: functional, Oryctolagus cuniculus; in short: as §6
H9c2 [36] = assay: Cytotoxicity against rat H9c2 cells at 20 nM after 72 hrs by FACS analysis; type: cell-based; settings: h9c2, 72 h, 0.02 µM; in short: as §2

SMILES: COc1cc(OC)c2c(c1)O[C@@]1(c3ccc(Br)cc3)[C@H](c3ccccc3)C[C@@H](O)[C@@]21O
- Activity (Mus musculus [1]): Non-toxic
- Activity (H9c2 [2]): Non-toxic
- pIC50 (KB): > 9.00
- pIC50 (MCF7 [3]): 9.00
- pIC50 (MCF7 [4]): > 9.00
- pIC50 (HCT-116): > 9.00
- pIC50 (HCT-15): 9.00
- pIC50 (HL-60 [5]): > 9.00
- Activity [6]: Not Active
- Activity (HepG2 [7]): Active
- Activity (H9c2 [8]): Not Active
- Activity (H9c2 [9]): Not Active
- Activity (H9c2 [10]): Not Active
- pIC50 (HepG2 [11]): 8.40
- Activity (Mus musculus [12]): Non-toxic
- Activity (HL-60 [13]): Active
- Activity (HL-60 [14]): Active
- Activity (HL-60 [15]): Active
- Activity (HL-60 [16]): inactive
- Activity (HL-60 [17]): inactive
- Activity (HL-60 [18]): inactive
- Activity (HL-60 [19]): inactive
- Activity (HL-60 [20]): inactive
- Activity (HL-60 [21]): inactive
- Activity (HL-60 [22]): inactive
- Activity (HL-60 [23]): inactive
- Activity (Oryctolagus cuniculus): Active
- Activity (HeLa [24]): Active
- Activity (HeLa [25]): Active
- Activity (HeLa [26]): Active
- Activity (HeLa [27]): Active
- Activity (HeLa [28]): Active
- Activity (HeLa [29]): Active
- Activity (HeLa [30]): Active
- Activity (HeLa [31]): Active
- Activity (HeLa [32]): Active
- Activity (HL-60 [33]): inactive
- Activity (HL-60 [34]): Active
- pIC50 [35]: 6.70
- Activity (H9c2 [36]): Non-toxic
